Test results taken from paper PMC3983390 (Journal of medicinal chemistry, 2014).
Like-named read-outs stand apart in the source and are kept apart here.

How the values were obtained:
[1] = DPPH radical scavenging assay; details: 20 to 250 μM drug, 200 μM DPPH, methanol, 30 °C, 25 min; Figure 2
In short: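 Test compound in methanol as 20–250 μM solutions (before mixing), combined 1:1 with 200 μM methanolic DPPH. Plate shaken at 30 °C for 25 min. Controls were methanol plus DPPH, with methanol alone as background and ascorbic acid as standard. Absorbance read at 517 nm. % scavenging = (A control − A sample)/A control × 100.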

[2] = tested on: reserpine-treated rats; experiment: Reversal of reserpine-induced hypolocomotion in rats; assay type: in vivo, rat; details: for reversal of akinesia (locomotor activity) in reserpine-treated rats: i.p., in DI water, 18 h after reserpine 5 mg/kg s.c.
In short: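 Male Sprague–Dawley rats (220–225 g) anaesthetised with isoflurane and given reserpine 5.0 mg/kg s.c. (acetic acid diluted in 5.5% glucose) or saline 18 h beforehand. After 1 h chamber acclimatisation, test compound (in water) given i.p. at 5 μmol/kg; reference agonist given s.c. Horizontal activity counted from infrared beam breaks for 6 h in 30-min bins. n = 4; mean ± SEM; one-way ANOVA with Dunnett vs saline controls.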

[3] = tested on: 6-OHDA lesioned rats; experiment: In vivo rotational experiment with 6-OHDA unilaterally lesioned rats; parameters: species or system rat; details: for rotational activity in 6-OHDA lesioned rats / duration of rotation / total number of rotations: i.p.
In short: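 Rats (290–320 g) with a unilateral 6-OHDA lesion of the left medial forebrain bundle. Lesion confirmed by apomorphine challenges, including 0.05 mg/kg at 21 days post-lesion with contralateral rotations counted for 30 min. Test compound given i.p. at 5 or 10 μmol/kg; controls were vehicle and apomorphine reference. Contralateral (clockwise) rotations counted in harnessed rotometry chambers from dosing, in 30-min bins, over 7–12 h.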

[4] = biological target: rD3 receptor (Rattus norvegicus, UniProt P19020); details: read-out: Ki (nM), rD3 [3H]spiroperidol; HEK-293 cells; from previous ref 44; cited from earlier work
Chain of rD3 receptor (P19020 whole entry): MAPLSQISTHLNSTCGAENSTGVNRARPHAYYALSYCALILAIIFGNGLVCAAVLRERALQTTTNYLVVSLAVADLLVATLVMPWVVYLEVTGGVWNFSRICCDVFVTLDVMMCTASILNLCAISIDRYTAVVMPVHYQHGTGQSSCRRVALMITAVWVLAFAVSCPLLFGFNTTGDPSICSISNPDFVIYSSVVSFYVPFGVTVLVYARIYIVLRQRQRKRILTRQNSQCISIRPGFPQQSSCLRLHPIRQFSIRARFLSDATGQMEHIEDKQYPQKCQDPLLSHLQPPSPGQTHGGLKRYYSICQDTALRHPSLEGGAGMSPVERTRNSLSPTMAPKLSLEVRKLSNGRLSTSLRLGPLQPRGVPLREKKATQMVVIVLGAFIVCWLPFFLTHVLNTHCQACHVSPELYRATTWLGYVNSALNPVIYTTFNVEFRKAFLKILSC

[5] = biological target: T1, hD3 receptor (Homo sapiens, UniProt P35462); details: GTPγS, compared with Emax of DA; cited from earlier work
T1 sequence (P35462 whole entry): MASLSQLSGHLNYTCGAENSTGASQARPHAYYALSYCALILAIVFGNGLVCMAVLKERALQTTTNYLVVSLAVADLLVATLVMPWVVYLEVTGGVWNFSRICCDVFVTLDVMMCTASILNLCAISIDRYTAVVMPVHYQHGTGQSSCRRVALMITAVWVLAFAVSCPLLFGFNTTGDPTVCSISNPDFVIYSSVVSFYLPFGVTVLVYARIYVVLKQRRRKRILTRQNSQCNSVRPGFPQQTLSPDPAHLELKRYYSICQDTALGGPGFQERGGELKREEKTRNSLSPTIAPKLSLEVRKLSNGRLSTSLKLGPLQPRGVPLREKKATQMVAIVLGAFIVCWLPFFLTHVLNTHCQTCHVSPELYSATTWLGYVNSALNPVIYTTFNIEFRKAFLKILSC

[6] = biological target: T2, hD2 receptor (Homo sapiens, UniProt P14416); details: GTPγS, compared with Emax of DA; cited from earlier work
T2 sequence (P14416 whole entry): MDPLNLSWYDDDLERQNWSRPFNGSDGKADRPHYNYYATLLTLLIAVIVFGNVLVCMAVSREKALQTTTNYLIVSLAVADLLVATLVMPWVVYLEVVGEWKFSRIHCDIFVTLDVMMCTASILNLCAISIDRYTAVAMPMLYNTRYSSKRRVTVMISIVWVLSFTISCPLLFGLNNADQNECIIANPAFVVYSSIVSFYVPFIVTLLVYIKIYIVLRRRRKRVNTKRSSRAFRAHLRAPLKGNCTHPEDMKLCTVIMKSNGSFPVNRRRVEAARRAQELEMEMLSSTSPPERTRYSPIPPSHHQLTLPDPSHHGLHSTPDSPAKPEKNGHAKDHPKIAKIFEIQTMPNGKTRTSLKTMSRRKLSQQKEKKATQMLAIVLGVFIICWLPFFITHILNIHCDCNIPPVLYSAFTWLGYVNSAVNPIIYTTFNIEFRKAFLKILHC

[7] = biological target: rD2L receptor (Rattus norvegicus, UniProt P61169); details: read-out: Ki (nM), rD2L [3H]spiroperidol; HEK-293 cells; from previous ref 44; cited from earlier work
Chain of rD2L receptor (P61169 whole entry): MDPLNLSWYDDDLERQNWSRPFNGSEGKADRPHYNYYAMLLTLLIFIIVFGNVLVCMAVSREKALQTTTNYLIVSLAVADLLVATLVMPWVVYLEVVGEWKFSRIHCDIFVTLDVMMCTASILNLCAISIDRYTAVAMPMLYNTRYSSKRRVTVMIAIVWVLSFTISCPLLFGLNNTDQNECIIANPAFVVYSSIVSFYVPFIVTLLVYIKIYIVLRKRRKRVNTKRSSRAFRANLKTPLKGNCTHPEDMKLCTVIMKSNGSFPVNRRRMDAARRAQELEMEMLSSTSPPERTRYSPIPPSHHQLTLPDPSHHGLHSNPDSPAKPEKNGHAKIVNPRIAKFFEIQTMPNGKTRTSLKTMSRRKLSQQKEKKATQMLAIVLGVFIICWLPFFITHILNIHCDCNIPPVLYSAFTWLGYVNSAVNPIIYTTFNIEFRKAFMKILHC

[8] = tested on: MN9D cells; experiment: Neuroprotection against MPP+ toxicity in dopaminergic MN9D cells; assay type: cell-based, mouse; details: 1 h pretreatment, then cotreatment with 100 μM MPP+ for 24 h; MTT
In short: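 MN9D cells (mouse mesencephalic neuron × N18TG2 hybridoma) grown on poly-L-lysine in high-glucose DMEM with 10% serum and penicillin/streptomycin, 37 °C, 5% CO2. Seeded at 1 × 10^4 cells/well and equilibrated 40 h. Pretreated 1 h with test compound (0.001–20 μM; DMSO stock), then MPP+ added to 100 μM final for 24 h; controls 0.01% DMSO. MTT (0.5 mg/mL final) 3 h; formazan dissolved in DMSO/methanol 1:1; A570 minus A690. Three independent experiments, 4–6 replicates, mean ± SD; one-way ANOVA with Tukey vs MPP+.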

[9] = biological target: T1, hD3 receptor; experiment: Stimulation of [35S]GTPγS binding to hD3 receptors expressed in CHO cells; assay type: biochemical; details: for agonist type at D3 receptor: GTPγS, compared with Emax of DA
[10] = biological target: T2, hD2 receptor; experiment: Stimulation of [35S]GTPγS binding to hD2 receptors expressed in CHO cells; assay type: biochemical; details: compared with Emax of DA

CCCN(CCN1CCN(c2ccc(-c3cccc(O)c3)cc2)CC1)[C@H]1CCc2c(O)cccc2C1 [(−)-11, (S)-6-((2-(4-(3′-Hydroxybiphenyl-4-yl)piperazin-1-yl)ethyl)-(propyl)amino)-5,6,7,8-tetrahydronaphthalen-1-ol]
DPPH radical scavenging (antioxidant) activity [1]: less antioxidant activity in this assay than (−)-9b

CCCN(CCN1CCN(c2ccc(-c3ccccc3)cc2)CC1)[C@H]1CCc2nc(N)sc2C1 [Compound 1a, (−)-N6-(2-(4-(Biphenyl-4-yl)piperazin-1-yl)-ethyl)-N6-propyl-4,5,6,7-tetrahydrobenzo[d]thiazole-2,6-diamine]
reversal of akinesia (locomotor activity) in reserpine-treated rats ([2]; 5 μmol/kg): failed to produce any significant effect in reversing akinesia | reversal of akinesia in reserpine-treated rats ([2]; dissolved in 10% beta-hydroxy cyclodextrin solution, 5 μmol/kg i.p.): more effective | rotational activity in 6-OHDA lesioned rats [3]: failed to show any in vivo activity | Ki [4]: 2.1 ± 0.34 nM | agonist type at D3 receptor [5]: full agonist | agonist type at D2 receptor [6]: full agonist | Ki [7]: 186 ± 34 nM | protection of MN9D cells from MPP+ induced toxicity [8]: able to protect the MN9D cells in a dose-dependent manner

CCCN(CCN1CCN(c2ccc(-c3cccc(OC)c3)cc2)CC1)[C@H]1CCc2nc(N)sc2C1 [Compound (−)-8b, (S)-N6-(2-(4-(3′-Methoxybiphenyl-4-yl)piperazin-1-yl)ethyl)-N6-propyl-4,5,6,7-tetrahydrobenzo[d]thiazole-2,6-diamine]
reversal of akinesia (locomotor activity) in reserpine-treated rats ([2]; 5 μmol/kg): highly efficacious in reversing akinesia | less potent at D3 receptor in comparison to 1a ([9]; GTPγS EC50): 2 fold | agonist type at D3 receptor [9]: partial agonist | agonist type at D2 receptor [10]: full agonist | duration of rotation ([3]; 5 μmol/kg): more than 7 h | total number of rotations ([3]; 5 μmol/kg): 3333 rotations | duration of rotation ([3]; 10 μmol/kg): more than 10 h | total number of rotations ([3]; 10 μmol/kg): 5866 rotations | rotational activity in 6-OHDA lesioned rats [3]: produced potent rotational activity in a dose-dependent manner | protection of MN9D cells from MPP+ induced toxicity [8]: did not show any neuroprotection

CCCN(CCN1CCN(c2ccc(-c3cccc(O)c3)cc2)CC1)[C@H]1CCc2nc(N)sc2C1 [Compound (−)-9b, (S)-4′-(4-(2-((2-Amino-4,5,6,7-tetrahydrobenzo[d]thiazol-6-yl)(propyl)amino)ethyl)piperazin-1-yl)biphenyl-3-ol]
reversal of akinesia (locomotor activity) in reserpine-treated rats ([2]; 5 μmol/kg): highly efficacious in reversing akinesia | increase in D3 functional potency in comparison to 1a ([9]; GTPγS EC50): 15 fold | increase in functional selectivity (D2/D3) in comparison to 1a ([9]; GTPγS EC50 ratio): 7 fold | agonist type at D3 receptor [9]: full agonist | agonist type at D2 receptor [10]: full agonist | duration of rotation ([3]; 5 μmol/kg): more than 7 h | total number of rotations ([3]; 5 μmol/kg): 1839 rotations | duration of rotation ([3]; 10 μmol/kg): more than 10 h | total number of rotations ([3]; 10 μmol/kg): 2653 rotations | rotational activity in 6-OHDA lesioned rats [3]: produced potent rotational activity in a dose-dependent manner | protection of MN9D cells from MPP+ induced toxicity [8]: able to protect the MN9D cells in a dose-dependent manner

CN1CCc2cccc3c2[C@H]1Cc1ccc(O)c(O)c1-3 [apomorphine, reference compound]
average contralateral rotation ([3]; apomorphine 0.05 mg/kg, 21 days postlesion, recorded for 30 min): > 250

O=C1O[C@H]([C@@H](O)CO)C(O)=C1O [ascorbic acid]
DPPH radical scavenging (antioxidant) activity [1]: inhibited DPPH radical activity dose dependently

CCCN(CCC)CCc1cccc2c1CC(=O)N2 [ropinirole, Ropinirole, reference compound]
duration of action in reserpine-treated rats ([2]; 5 μmol/kg, s.c., compared to the test compounds): much shorter duration of action | DPPH radical scavenging (antioxidant) activity [1]: poor activity | duration of action in 6-OHDA lesioned rats ([3]; 10 μmol/kg): much shorter duration of action
